ChEMBL document CHEMBL3232972, “Synthesis and biological evaluation of some novel pyrido[1,2-a]pyrimidin-4-ones as antimalarial agents” (Eur J Med Chem, 2014)

Assays:
[1] = system: Plasmodium falciparum; assay: Antimalarial activity against erythrocytic stages of chloroquine-sensitive Plasmodium falciparum 3D7 infected in human O-positive erythrocytes after 48 hrs by SYBR Green-I fluorescence-based method; assay type: functional, organism-based; details: 3D7, 48 h
[2] = Cytotoxicity against human HuH7 cells after 24 hrs by MTT assay; assay type: cell-based; details: Huh-7, 24 h
Summary of the method: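 Huh-7 cells in DMEM with 10% FBS and gentamicin, seeded at 10⁴ cells per well and left overnight. Compounds added for 24 h at 37 °C, 5% CO2, with 10% DMSO as positive control. MTT added for a further 3 h. Formazan dissolved in DMSO after centrifugation, read at 570 nm. IC50 from dose-response curves.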

[3] = Selectivity index, ratio for IC50 for human HuH7 cells to IC50 for erythrocytic stages of chloroquine-sensitive Plasmodium falciparum 3D7; assay type: functional, Huh-7

In the case of COc1ccc(-c2ccc3ncc(C(=O)NCc4ccc(C(F)(F)F)cc4)c(=O)n3c2)cc1, the IC50 [1] is reported as > 100 µM.
For O=C(NCc1ccccc1C(F)(F)F)Nc1cnc2ccccn2c1=O, the IC50 [1] was 100 µM.
With O=C(NCc1ccc(C(F)(F)F)cc1)Nc1cnc2ccccn2c1=O the IC50 [1] was > 100 µM.
With O=C(NCCC(c1ccccc1)c1ccccc1)Nc1cnc2ccccn2c1=O the IC50 [1] was > 100 µM.
For O=C(Nc1ncccc1OCc1ccccc1)Nc1cnc2ccccn2c1=O, the IC50 [1] was > 100 µM.
Compound CC(C)N(Cc1ccccc1)C(=O)Nc1cnc2ccccn2c1=O has an IC50 [1] of 70 µM.
In the case of Cc1ccn2c(=O)c(NC(=O)N(Cc3ccccc3)C(C)C)cnc2c1, the IC50 [1] is reported as > 100 µM.
For O=C(NCc1cccs1)Nc1cnc2ccc(Cl)cn2c1=O, the IC50 [1] was > 100 µM.
In the case of COCCNC(=O)Nc1cnc2ccc(Cl)cn2c1=O, the IC50 [1] is reported as > 100 µM.
For O=C(NCc1ccc(C(F)(F)F)cc1)Nc1cnc2ccc(Cl)cn2c1=O, the IC50 [1] was > 100 µM.
In the case of O=C(NCc1cccc(C(F)(F)F)c1)Nc1cnc2ccc(Cl)cn2c1=O, the IC50 [1] is reported as > 100 µM.
For O=C(NCc1ccccc1C(F)(F)F)Nc1cnc2ccc(Cl)cn2c1=O, the IC50 [1] was > 100 µM.
With CC(C)N(Cc1ccccc1)C(=O)Nc1cnc2ccc(Cl)cn2c1=O the IC50 [1] was > 100 µM.
For O=C(NC1CC1)c1cccnc1N1CCN(C(=O)Nc2cnc3ccccn3c2=O)CC1, the IC50 [1] was > 100 µM.
For CC(C)(C)OC(=O)N1CCN(C(=O)Nc2cnc3ccc(Cl)cn3c2=O)CC1, the IC50 [1] was > 100 µM.
In the case of O=C(Nc1cnc2ccc(Cl)cn2c1=O)N1CCN(C(=O)c2ccco2)CC1, the IC50 [1] is reported as > 100 µM.
For O=C(Nc1cnc2ccccn2c1=O)OCc1cccc(F)c1, the IC50 [1] was 33 µM, the IC50 [2] was > 100 µM and the “Ratio IC50” value [3] was >3.
For O=C(Nc1cnc2ccccn2c1=O)OCc1ccc2c(c1)OCO2, the IC50 [1] was > 100 µM.
In the case of O=C(Nc1cnc2ccc(Cl)cn2c1=O)OCc1ccccn1, the IC50 [1] is reported as > 100 µM.
In the case of O=C(Nc1cnc2ccc(Cl)cn2c1=O)OCc1cccnc1, the IC50 [1] is reported as > 100 µM.
With O=C(Nc1cnc2ccc(Cl)cn2c1=O)OCc1cccc(F)c1 the IC50 [1] was > 100 µM.
With CCOC(=O)[C@H](Cc1ccccc1)NC(=O)Nc1cnc2ccccn2c1=O the IC50 [1] was > 100 µM.
In the case of NC(=O)[C@H](Cc1ccccc1)NC(=O)Nc1cnc2ccccn2c1=O, the IC50 [1] is reported as > 100 µM.
With CC(C)C[C@H](NC(=O)Nc1cnc2ccccn2c1=O)C(N)=O the IC50 [1] was > 100 µM.
In the case of N#C[C@H](Cc1ccccc1)NC(=O)Nc1cnc2ccccn2c1=O, the IC50 [1] is reported as > 100 µM.
In the case of CC(C)C[C@@H](C#N)NC(=O)Nc1cnc2ccccn2c1=O, the IC50 [1] is reported as > 100 µM.
With COc1ccc(CNC(=O)c2cnc3ccccn3c2=O)cc1 the IC50 [1] was > 100 µM.
Compound O=C(NCc1cccc(F)c1)c1cnc2ccccn2c1=O has an IC50 [1] of 43 µM.
In the case of O=C(NCc1ccccc1C(F)(F)F)c1cnc2ccccn2c1=O, the IC50 [1] is reported as > 100 µM.
In the case of O=C(NCc1cccc(C(F)(F)F)c1)c1cnc2ccccn2c1=O, the IC50 [1] is reported as 65 µM, the IC50 [2] is reported as > 200 µM and the “Ratio IC50” value [3] is reported as >3.
In the case of O=C(NCc1ccc(C(F)(F)F)cc1)c1cnc2ccccn2c1=O, the IC50 [1] is reported as 37 µM, the IC50 [2] is reported as > 200 µM and the “Ratio IC50” value [3] is reported as >5.4.
For O=C(NCc1ccc(F)cc1F)c1cnc2ccccn2c1=O, the IC50 [1] was 59 µM, the IC50 [2] was > 200 µM and the “Ratio IC50” value [3] was >3.3.
For O=C(NCCN1CCOCC1)c1cnc2ccccn2c1=O, the IC50 [1] was > 100 µM.
With CCCCCOc1cccnc1NC(=O)c1cnc2ccccn2c1=O the IC50 [1] was > 100 µM.
For O=C(Nc1ncccc1OCc1ccccc1)c1cnc2ccccn2c1=O, the IC50 [1] was 100 µM.
In the case of Cc1noc(C)c1NC(=O)c1cnc2ccccn2c1=O, the IC50 [1] is reported as > 100 µM.
For COc1ccc(C(C)NC(=O)c2cnc3ccccn3c2=O)cc1 (configuration not stated), the IC50 [1] was > 100 µM.
For O=C(NC1CCN(Cc2ccccc2)CC1)c1cnc2ccccn2c1=O, the IC50 [1] was > 100 µM.
With O=C(c1cnc2ccccn2c1=O)N(Cc1ccccc1F)C1CC1 the IC50 [1] was > 100 µM.
In the case of Cc1ccn2c(=O)c(C(=O)NCc3ccc(C(F)(F)F)cc3)cnc2c1, the IC50 [1] is reported as 70 µM, the IC50 [2] is reported as > 100 µM and the “Ratio IC50” value [3] is reported as >1.4.
With COc1ccc(-c2ccc3ncc(C(=O)NCc4cccc(F)c4)c(=O)n3c2)cc1 the IC50 [1] was > 100 µM.
COc1ccc(-c2ccc3ncc(C(=O)NCC4CCCO4)c(=O)n3c2)cc1 (configuration not stated) showed an IC50 [1] of 100 µM.
